Data set [1] concerns the target T1, ATP-dependent translocase ABCB1 (Homo sapiens, UniProt P08183). Description: Reversal of Pgp-mediated DOX resistance in human SW620/AD300 cells assessed as potentiation of DOX-induced cytotoxicity by measuring inhibition of cell proliferation at 1 uM incubated for 48 hrs by SRB assay (reference value: 5.3 +/- 3 %). It counts as cell-based. (In general: The SRB assay estimates cell density from bound dye.)

The target in data set [2] is T1, ATP-dependent translocase ABCB1. Description: Reversal of Pgp-mediated DOX resistance in human SW620/AD300 cells assessed as potentiation of DOX-induced cytotoxicity by measuring change in DOX IC50 at 1 uM incubated for 48 hrs by SRB assay relative to DOX alone. It counts as cell-based. The note with it: sw620/ad300, 48 h.
The nature of data set [3]: Cytotoxicity against human SW620/AD300 cells assessed as cell growth inhibition at 10 uM incubated for 48 hrs by SRB assay relative to control. Type of data set: cell-based. The following applies: read-out: GI.
Another data set has as its system SW620/AD300. Put plainly: Downregulation of ABCB1 expression in human SW620/AD300 cells at 1 to 5 uM incubated for 48 hrs by Western blot analysis. Type of data set: functional, cell-based. A digest of the protocol:
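SW620 and SW620/AD300 cells compared for ABCB1 level; SW620/AD300 treated at 0, 1.0, 2.0 or 5.0 μM for 48 h, then ABCB1 protein assessed.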
Background: Immunoblotting shows a protein as a band on a membrane.

Data set [4] concerns the target T1, ATP-dependent translocase ABCB1. Put plainly: Reversal of ABCB1-mediated multidrug resistance in human SW620 cells assessed as reduction in Rh123 efflux at 0.01 to 0.5 uM incubated for 4 hrs by flow cytometry analysis. The following applies: sw-620, 4 h. It counts as cell-based. A digest of the protocol: (§1)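 Cells pre-loaded with rhodamine 123, then efflux monitored in SW620 and SW620/AD300 cells over a range of modulator levels; mean ± SD of three independent experiments.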
For orientation: Flow cytometry measures light scatter and fluorescence of single cells or particles in a stream.

Data set [5] shares this target. Put plainly: Reversal of ABCB1-mediated multidrug resistance in human SW620/AD300 cells assessed as reduction in Rh123 efflux incubated for 4 hrs by flow cytometry analysis. It counts as cell-based. The following applies: sw620/ad300, 4 h. A digest of the protocol: as §1
Data set [6] concerns the target T2, Broad substrate specificity ATP-binding cassette transporter ABCG2 (Homo sapiens, UniProt Q9UNQ0).
T2 sequence (Q9UNQ0 whole entry): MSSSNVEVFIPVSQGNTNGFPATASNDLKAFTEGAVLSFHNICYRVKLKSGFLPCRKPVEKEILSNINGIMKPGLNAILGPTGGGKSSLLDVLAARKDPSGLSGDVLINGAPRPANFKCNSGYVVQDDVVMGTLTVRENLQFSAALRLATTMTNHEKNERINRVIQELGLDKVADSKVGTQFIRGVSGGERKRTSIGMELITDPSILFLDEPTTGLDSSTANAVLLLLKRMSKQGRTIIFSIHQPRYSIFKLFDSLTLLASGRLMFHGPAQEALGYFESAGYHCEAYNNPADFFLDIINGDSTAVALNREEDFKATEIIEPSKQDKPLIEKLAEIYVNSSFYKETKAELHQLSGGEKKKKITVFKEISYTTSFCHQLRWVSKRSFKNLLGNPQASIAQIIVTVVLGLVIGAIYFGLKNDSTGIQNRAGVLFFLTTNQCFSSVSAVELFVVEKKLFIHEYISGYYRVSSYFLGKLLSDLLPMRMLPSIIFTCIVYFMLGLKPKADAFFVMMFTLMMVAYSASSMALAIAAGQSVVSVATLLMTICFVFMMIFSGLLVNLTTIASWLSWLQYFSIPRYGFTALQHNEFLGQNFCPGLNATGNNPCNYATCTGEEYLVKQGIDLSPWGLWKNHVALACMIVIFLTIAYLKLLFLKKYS
Put plainly: Reversal of ABCG2-mediated mitoxantrone resistance in human NCI-H460/MX20 cells assessed as potentiation of mitoxantrone-induced cytotoxicity by measuring change in mitoxantrone IC50 at 5 uM incubated for 48 hrs by SRB assay relative to mitoxantrone IC50. It counts as cell-based.

For data set [7], the target named is T2, Broad substrate specificity ATP-binding cassette transporter ABCG2. Put plainly: Reversal of ABCG2-mediated mitoxantrone resistance in human NCI-H460/MX20 cells assessed as potentiation of mitoxantrone-induced cytotoxicity by measuring change in mitoxantrone IC50 at 2.5 uM incubated for 48 hrs by SRB assay relative to mitoxantrone IC50. Type of data set: cell-based.

The target in data set [8] is T3, Multidrug resistance-associated protein 1 (Homo sapiens, UniProt P33527). Put plainly: Reversal of ABCC1-mediated vincristine resistance in human KB-CV60 cells assessed as potentiation of vincristine-induced cytotoxicity by measuring change in vincristine IC50 at 5 uM incubated for 48 hrs by SRB assay relative to vincristine IC50. It counts as cell-based. A digest of the protocol: (§2)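 ABCC1-overexpressing KB-CV60 cells: vincristine IC50 determined alone or with modulator at 2.5 or 5 μM; MK571 25 μM reference; reversal fold calculated as IC50 ratio without/with modulator.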
T3 sequence (P33527 whole entry): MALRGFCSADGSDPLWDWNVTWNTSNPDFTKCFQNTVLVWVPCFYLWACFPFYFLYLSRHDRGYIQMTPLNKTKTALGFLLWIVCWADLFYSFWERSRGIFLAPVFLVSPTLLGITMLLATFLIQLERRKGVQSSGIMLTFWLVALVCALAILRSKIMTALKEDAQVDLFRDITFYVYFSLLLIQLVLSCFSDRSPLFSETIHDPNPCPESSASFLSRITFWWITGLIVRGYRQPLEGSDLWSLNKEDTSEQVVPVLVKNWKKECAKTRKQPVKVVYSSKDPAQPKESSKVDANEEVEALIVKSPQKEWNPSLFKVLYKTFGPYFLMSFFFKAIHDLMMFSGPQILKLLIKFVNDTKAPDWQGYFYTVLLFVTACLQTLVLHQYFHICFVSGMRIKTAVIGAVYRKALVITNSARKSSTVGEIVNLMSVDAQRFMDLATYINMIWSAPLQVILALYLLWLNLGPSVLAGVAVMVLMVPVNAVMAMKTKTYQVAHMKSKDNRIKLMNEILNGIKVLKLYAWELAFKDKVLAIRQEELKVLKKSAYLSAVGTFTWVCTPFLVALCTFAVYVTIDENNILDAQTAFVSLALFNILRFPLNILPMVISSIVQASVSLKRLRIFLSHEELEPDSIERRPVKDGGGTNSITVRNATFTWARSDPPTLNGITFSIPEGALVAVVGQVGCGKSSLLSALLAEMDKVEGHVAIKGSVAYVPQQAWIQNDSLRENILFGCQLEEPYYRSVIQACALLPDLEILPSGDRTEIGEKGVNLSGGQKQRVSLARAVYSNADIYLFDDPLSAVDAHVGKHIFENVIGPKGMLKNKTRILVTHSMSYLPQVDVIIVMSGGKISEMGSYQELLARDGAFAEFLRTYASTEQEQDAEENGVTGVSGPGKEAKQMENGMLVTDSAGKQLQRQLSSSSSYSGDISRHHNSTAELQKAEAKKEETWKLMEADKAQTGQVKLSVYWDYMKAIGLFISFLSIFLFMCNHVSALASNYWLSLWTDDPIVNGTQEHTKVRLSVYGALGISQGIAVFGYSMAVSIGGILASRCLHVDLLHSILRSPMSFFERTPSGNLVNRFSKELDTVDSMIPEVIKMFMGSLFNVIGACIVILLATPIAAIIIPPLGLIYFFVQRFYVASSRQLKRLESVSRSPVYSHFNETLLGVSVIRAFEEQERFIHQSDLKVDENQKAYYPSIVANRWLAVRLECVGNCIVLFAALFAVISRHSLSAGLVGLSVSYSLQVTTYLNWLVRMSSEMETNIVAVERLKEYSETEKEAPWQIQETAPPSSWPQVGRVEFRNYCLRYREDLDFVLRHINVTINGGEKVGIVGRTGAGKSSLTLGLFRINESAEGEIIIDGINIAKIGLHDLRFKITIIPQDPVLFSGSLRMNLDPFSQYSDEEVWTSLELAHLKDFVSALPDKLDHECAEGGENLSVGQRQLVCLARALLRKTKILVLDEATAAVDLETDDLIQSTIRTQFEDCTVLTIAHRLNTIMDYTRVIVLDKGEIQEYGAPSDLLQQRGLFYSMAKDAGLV

In data set [9] the target is T3, Multidrug resistance-associated protein 1. Description: Reversal of ABCC1-mediated vincristine resistance in human KB-CV60 cells assessed as potentiation of vincristine-induced cytotoxicity by measuring change in vincristine IC50 at 2.5 uM incubated for 48 hrs by SRB assay relative to vincristine IC50. Type of data set: cell-based. A digest of the protocol:
as §2

Data set [10] deals with T1, ATP-dependent translocase ABCB1. Description: Binding affinity to ABCB1 in human SW620/AD300 cells assessed as increase in thermal stability of ABCB1 at 20 uM incubated for 30 to 60 mins followed by heating at 40.5 to 59.5 degC by […]. Type of data set: cell-based. The following applies: sw620/ad300, 20 µM.
Data set [11] has as its system K562/A02. Description: Potentiation of DOX-induced anti tumor activity against human K562/A02 cells xenografted in BALB/c mouse assessed as tumor size at 30 mg/kg, iv administered every 2 days for 14 days measured during compound dosing by caliper method (reference value: 610 mm3). Type of data set: functional. A digest of the protocol: (§3)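 Mice bearing subcutaneous ABCB1-overexpressing K562/A02 xenografts treated with DOX alone, modulator alone, or combinations (verapamil as comparator) for 14 days; tumor volume measured every two days.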

Data set [12] relates to K562/A02. Description: Effect on tumor size of human K562/A02 cells xenografted in BALB/c mouse at 30 mg/kg, iv administered every 2 days for 14 days measured during compound dosing by caliper method. It counts as ADME, organism-based. The following applies: in vivo. A digest of the protocol:
as §3

In data set [13] the test system is K562/A02. Put plainly: Potentiation of DOX-induced anti tumor activity against human K562/A02 cells xenografted in BALB/c mouse assessed as reduction in tumor weight at 30 mg/kg, iv administered every 2 days for 14 days measured 24 hrs post-last dose. It counts as functional, organism-based. A digest of the protocol: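 K562/A02 subcutaneous xenograft mice treated 14 days with DOX with or without modulator; tumors excised and weighed at Day 14.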

Data set [14] has as its target T1, ATP-dependent translocase ABCB1. Put plainly: Reversal of ABCB1-mediated multidrug resistance in human SW620/AD300 cells assessed as increase in Rh123 accumulation at 0.01 to 0.5 uM incubated for 4 hrs by flow cytometry. It counts as cell-based. The note with it: sw620/ad300, 4 h. A digest of the protocol: (§4)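 SW620 and SW620/AD300 cells exposed to 1 μg/mL rhodamine 123 with or without modulator; intracellular Rh123 content measured; mean ± SD of three independent experiments.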

The next data set relates to SW-620. Put plainly: Induction of Rh123 accumulation in human SW620 cells at 0.01 to 0.5 uM incubated for 4 hrs by flow cytometry. It counts as functional, cell-based. A digest of the protocol: as §4
Data set [15] can be described thus: Cytotoxicity against human KB-CV60 cells assessed as effect on cell proliferation at 2.5 to 5 uM measured after 48 hrs by SRB assay. It counts as cell-based.
The nature of data set [16]: Cytotoxicity against human NCI-H460/MX20 cells assessed as effect on cell proliferation at 2.5 to 5 uM measured after 48 hrs by SRB assay. Type of data set: cell-based.

Here are results for 1 compound from ChEMBL document CHEMBL4602721, “Discovery of Potent Inhibitors against P-Glycoprotein-Mediated Multidrug Resistance Aided by Late-Stage Functionalization of a 2-(4-(Pyridin-2-yl)phenoxy)pyridine Analogue” (J Med Chem, 2020).

Structures are written as SMILES. Calls of active or inactive are those of the source. The rule behind the calls is not given here.

T1 sequence (P08183 whole entry): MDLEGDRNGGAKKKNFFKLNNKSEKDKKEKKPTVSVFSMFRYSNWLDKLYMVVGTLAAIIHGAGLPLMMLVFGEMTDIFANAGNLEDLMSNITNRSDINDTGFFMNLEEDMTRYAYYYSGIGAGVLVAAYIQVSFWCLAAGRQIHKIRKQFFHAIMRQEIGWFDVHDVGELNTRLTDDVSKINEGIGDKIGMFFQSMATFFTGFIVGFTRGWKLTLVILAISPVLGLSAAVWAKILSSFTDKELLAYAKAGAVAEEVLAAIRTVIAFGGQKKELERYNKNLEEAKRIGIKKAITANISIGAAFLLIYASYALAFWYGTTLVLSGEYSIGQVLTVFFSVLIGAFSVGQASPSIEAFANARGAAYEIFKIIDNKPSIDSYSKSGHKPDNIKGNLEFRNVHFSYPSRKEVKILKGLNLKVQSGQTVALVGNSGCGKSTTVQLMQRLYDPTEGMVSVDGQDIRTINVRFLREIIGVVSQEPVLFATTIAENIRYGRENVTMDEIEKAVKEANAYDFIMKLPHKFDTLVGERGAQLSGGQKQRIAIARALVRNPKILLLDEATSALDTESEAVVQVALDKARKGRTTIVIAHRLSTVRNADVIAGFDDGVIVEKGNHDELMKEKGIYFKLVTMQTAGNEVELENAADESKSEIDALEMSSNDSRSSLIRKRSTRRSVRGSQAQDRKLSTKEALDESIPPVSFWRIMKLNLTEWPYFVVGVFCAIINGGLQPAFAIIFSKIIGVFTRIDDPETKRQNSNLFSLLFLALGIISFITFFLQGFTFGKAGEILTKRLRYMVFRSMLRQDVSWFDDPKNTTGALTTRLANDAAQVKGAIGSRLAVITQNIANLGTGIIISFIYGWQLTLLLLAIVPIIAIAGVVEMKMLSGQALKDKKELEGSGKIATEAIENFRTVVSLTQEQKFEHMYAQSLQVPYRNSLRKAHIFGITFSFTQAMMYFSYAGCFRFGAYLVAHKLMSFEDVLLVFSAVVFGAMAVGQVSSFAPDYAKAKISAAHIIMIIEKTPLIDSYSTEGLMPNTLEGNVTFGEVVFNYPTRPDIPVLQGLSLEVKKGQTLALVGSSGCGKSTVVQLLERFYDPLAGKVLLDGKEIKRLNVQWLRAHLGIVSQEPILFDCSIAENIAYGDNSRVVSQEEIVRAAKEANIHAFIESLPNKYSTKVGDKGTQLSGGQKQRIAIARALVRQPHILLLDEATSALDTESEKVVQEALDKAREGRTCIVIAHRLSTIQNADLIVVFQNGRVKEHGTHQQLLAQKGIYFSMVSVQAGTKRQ

As for `COc1cc2c(cc1OC)CN(CCc1ccc(NC(=O)/C=C/c3ccc(Oc4ccc(-c5ccccn5)c(Cl)c4)nc3)cc1)CC2`, the inhibition at 1 µM in data set [1] came out at 60.3%. The “fold change (FC)” value in data set [2] stood at 59.63; in [6], 2.32; in [7], 0.99; in [8], 1.43; in data set [9] it was 1.12. Moreover, the inhibition at 48 h, 10 µM in data set [3] came to 9.7%. For the same compound, the result in the data set with SW620/AD300 and in the data set on SW-620 was inactive. In addition, the Activity entry in data set [4] was “Not Active”; in data set [5] it was “Dose-dependent effect”; in data set [10], “Active”; with K562/A02 [11], 437 mm3; with K562/A02 [12] it was “Non-Toxic”; in [14], “Active”. Besides, the Activity result in [15] and in [16] was “Non-Toxic” in each case. In the data set on K562/A02 [13], the outcome was Active.
